Calls of active or inactive are those of the source. The calls are words filed in the database; no cut-off is given here.

Assay [1] addresses T1, UDP-N-acetylbacillosamine N-acetyltransferase (Campylobacter jejuni subsp. jejuni serotype O:2 (strain ATCC 700819 /NCTC 11168)) (UniProt Q0P9D1).
T1 sequence (whole entry): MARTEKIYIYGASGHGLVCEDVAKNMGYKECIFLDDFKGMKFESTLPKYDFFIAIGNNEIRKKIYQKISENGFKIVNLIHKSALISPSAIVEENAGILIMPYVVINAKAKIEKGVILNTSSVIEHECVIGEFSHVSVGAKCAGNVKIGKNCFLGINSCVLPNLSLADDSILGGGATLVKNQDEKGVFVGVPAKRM
In words: Binding affinity to Campylobacter jejuni NCTC 11168 PglD acetyltransferase expressed in Escherichia coli BL-21(DE3) strain (Stratagene) assessed as change in melting temperature at 100 uM by Sypro orange dye-based differential scanning fluorimetry. On the technique in general: In DSF a fluorescence change marks the thermal transition of the protein.

Assay [2] addresses T2, UDP-N-acetylbacillosamine N-acetyltransferase (Campylobacter jejuni subsp. jejuni serotype O:2 (strain ATCC 700819 /NCTC 11168), UniProt Q0P9D1).
T2 sequence (Q0P9D1 whole entry): T1 sequence (whole entry)
The assay can be described thus: Inhibition of Campylobacter jejuni NCTC 11168 PglD acetyltransferase expressed in Escherichia coli BL-21(DE3) strain (Stratagene) assessed as release of CoASH preincubated for 30 mins followed by addition of 300 uM AcCoA and 500 uM UDP-4-aminosugar as substrate by Ellman's method. The gist of the method: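 Continuous DTNB read-out of CoASH release. Inhibitor (DMSO stock) preincubated 30 min at RT with PglD in 50 mM HEPES pH 7.8, 1 mM MgCl2, 0.05 mg/mL BSA, 0.001% Triton X-100. […] Initial rates over 5 min at RT, A412. IC50 derived.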

The target in assay [3] is T1, UDP-N-acetylbacillosamine N-acetyltransferase (Campylobacter jejuni subsp. jejuni serotype O:2 (strain ATCC 700819 /NCTC 11168)). In words: Effect on quaternary structure of Campylobacter jejuni NCTC 11168 PglD acetyltransferase expressed in Escherichia coli BL-21(DE3) strain (Stratagene) assessed as polydispersity index of PgID at 250 uM by dynamic light scattering method (reference value: 31%). In outline:
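Recombinant C. jejuni PglD (His8-TEV construct, tag removed, Ni-NTA then size-exclusion purified) at 25 μM, with or without 250 μM inhibitor, in 50 mM HEPES 7.5, 100 mM NaCl, 3% DMSO final. Scattering measured at 90° with 685 nm laser; analysed with Rayleigh scattering model to give radius and polydispersity index.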

For assay [4] the target is unchanged. In words: Effect on quaternary structure of Campylobacter jejuni NCTC 11168 PglD acetyltransferase expressed in Escherichia coli BL-21(DE3) strain (Stratagene) assessed as hydrodynamic radius of apo PgID at 250 uM by dynamic light scattering method (reference value: 34 Angstrom). The gist of the method: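 DLS on 25 μM PglD with or without 250 μM inhibitor in 50 mM HEPES 7.5, 100 mM NaCl, 3% DMSO final. Scattering measured at 90° with 685 nm laser. Radius and polydispersity index derived with a Rayleigh scattering model.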

For assay [5], the target named is T2, UDP-N-acetylbacillosamine N-acetyltransferase. In words: Inhibition of Campylobacter jejuni NCTC 11168 PglD acetyltransferase expressed in Escherichia coli BL-21(DE3) strain (Stratagene) assessed as release of CoASH preincubated for 45 mins followed by addition of AcCoA and UDP-4-aminosugar measured after 30 mins by fragment-based high-throughput screening analysis. In outline: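 End-point screen with compounds at 10 μM final. Started with 100 μM UDP-4-aminosugar, quenched at 30 min with 2 mM DTNB, 1 mM EDTA, 20% 1-propanol (final). Developed 5 min, read at 405 nm.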

Assay [6] has as its target T1, UDP-N-acetylbacillosamine N-acetyltransferase (Campylobacter jejuni subsp. jejuni serotype O:2 (strain ATCC 700819 /NCTC 11168)). In words: Competitive inhibition of Campylobacter jejuni NCTC 11168 PglD acetyltransferase expressed in Escherichia coli BL-21(DE3) strain (Stratagene) assessed as release of CoASH preincubated for 30 mins followed by addition of AcCoA and higher levels of UDP-4-aminosugar as substrate by Ellman's method. The gist of the method: (§1)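 Same continuous DTNB-coupled PglD assay: 30 min RT inhibitor–enzyme preincubation, 3 nM PglD, HEPES pH 7.8 buffer, A412 initial rates over 5 min. IC50 determined while raising one substrate above standard (300 μM AcCoA, 500 μM UDP-4-amino-sugar): AcCoA raised 2- or 5-fold, or UDP-4-amino-sugar raised to higher levels.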
(In general: DTNB colorimetry detects thiols as they appear.)

For assay [7], the target named is T2, UDP-N-acetylbacillosamine N-acetyltransferase. In words: Competitive inhibition of Campylobacter jejuni NCTC 11168 PglD acetyltransferase expressed in Escherichia coli BL-21(DE3) strain (Stratagene) assessed as release of CoASH preincubated for 30 mins followed by addition of UDP-4-aminosugar and 5 fold excess AcCoA as substrate by Ellman's method. In outline: as §1

Assay [8] has the same target. In words: Competitive inhibition of Campylobacter jejuni NCTC 11168 PglD acetyltransferase expressed in Escherichia coli BL-21(DE3) strain (Stratagene) assessed as release of CoASH preincubated for 30 mins followed by addition of UDP-4-aminosugar and 2 fold excess AcCoA as substrate by Ellman's method. In outline: as §1

For `CNc1nc(CCc2ccccc2)nc2sc(C(=O)O)c(C)c12`, the thermal shift (ΔTm) (usually the change in melting temperature against a reference sample) in assay [1] was found to be 7.4 °C. Also, the 50% inhibitory concentration (IC50) – broadly, the concentration that inhibits the measured activity by half – in assay [2] was determined as 2.2 µM.
Take `Cc1c(C(=O)O)sc2nc(CCc3ccccc3)nc(NCCc3ccncc3)c12`: in assay [1], the ΔTm amounted to 12 °C. The IC50 in assay [2] was 0.39 µM.
Consider `Cc1c(C(=O)O)sc2nc(CCc3ccccc3)nc(NCCc3ccccn3)c12`, for which the ΔTm in assay [1] worked out at 12.5 °C. The IC50 in assay [2] turned out to be 0.42 µM.
As for `CNc1nc(CCc2cccc(C(F)(F)F)c2)nc2sc(C(=O)O)c(C)c12`, the thermal shift (ΔTm) in assay [1] is 7.4 °C. Moreover, in assay [2], the IC50 amounted to 4.6 µM.
For `CNc1nc(CCc2cccc(OC)c2)nc2sc(C(=O)O)c(C)c12`, in that order: 8.4 °C and 1.1 µM.
As for `CO[C@H](CNc1nc(CCc2ccc(NC(C)=O)cc2)nc2sc(C(=O)O)c(C)c12)c1ccccc1`, the values for the Activity in assay [3] and in assay [4] were 24% and 36 Angstrom, respectively. Besides, the ΔTm in assay [1] was determined as 12.5 °C. Besides, in assay [2], the IC50 amounted to 0.27 µM.
For the compound `CNc1nc(CCc2cccc(OC)c2)nc2cc(C(=O)O)sc12`, the ΔTm in assay [1] was found to be 5.9 °C. Moreover, in assay [2], the IC50 was 1.4 µM.
Take `COc1cccc(CCNc2nc(CCc3ccccc3)nc3sc(C(=O)O)c(C)c23)c1`: the IC50 in assay [2] was determined as 0.45 µM.
Take `COc1ccccc1CCNc1nc(CCc2ccccc2)nc2sc(C(=O)O)c(C)c12`: the ΔTm in assay [1] was 13.7 °C. Besides, the IC50 in assay [2] came to 0.48 µM.
In the case of `CNc1nc(CCc2cccc(Cl)c2)nc2sc(C(=O)O)c(C)c12`, the ΔTm in assay [1] amounted to 9.4 °C. In addition, the IC50 in assay [2] stood at 2.1 µM.
Consider `CC(=O)Nc1ccc(CCc2nc(NCCc3ccccn3)c3c(C)c(C(=O)O)sc3n2)cc1`, for which, in assay [1], the shift in melting temperature (ΔTm) worked out at 11.5 °C. Besides, the IC50 in assay [2] stood at 0.28 µM.
With `Cc1ccc(CCNc2nc(CCc3ccccc3)nc3sc(C(=O)O)c(C)c23)cc1`, in assay [2], the half-maximal inhibitory concentration (IC50) stood at 0.72 µM.
Same read-out and setting: with `Cc1c(C(=O)O)sc2nc(CCc3ccccc3)nc(NCCc3cccc(F)c3)c12` the figure was 0.39 µM; with `Cc1c(C(=O)O)sc2nc(CCc3ccccc3)nc(NC3Cc4ccccc4C3)c12`, 1 µM.
As to `CNc1nc(CCc2ccccc2)nc2cc(C(=O)O)sc12`, in assay [1], the ΔTm turned out to be 4.8 °C. Besides, the IC50 in assay [2] stood at 3.9 µM.
In the case of `O=C(O)c1cc(-c2ccco2)[nH]n1`, in assay [5], the IC50 came out at 8400 µM.
With `Cc1c(C(=O)O)sc2nc(CCc3ccccc3)nc(NCCN)c12`, in assay [1], the thermal shift (ΔTm) worked out at 3.6 °C. Moreover, the IC50 in assay [2] is 1.6 µM.
Regarding `COc1ccc(CCNc2nc(CCc3ccccc3)nc3sc(C(=O)O)c(C)c23)cc1`, the IC50 in assay [2] was 0.54 µM.
Consider `CO[C@@H](CNc1nc(C[C@@H](C)c2ccccc2)nc2sc(C(=O)O)c(C)c12)c1ccccc1`, for which the 50% inhibitory concentration (IC50) in assay [2] was 0.87 µM.
Still for that read-out and setting: the figure for `CNc1nc(CCc2cccc(NC(C)=O)c2)nc2sc(C(=O)O)c(C)c12` is 3.5 µM.
As to `CNc1nc(CCc2ccc3c(c2)OCO3)nc2sc(C(=O)O)c(C)c12`, in assay [1], the ΔTm came out at 7.4 °C. The 50% inhibitory concentration (IC50) in assay [2] turned out to be 1.8 µM.
Turning to `Cc1c(C(=O)O)sc2nc(/C=C/c3ccc4[nH]ccc4c3)[nH]c(=O)c12`, the IC50 in assay [5] came to 1 µM.
`CNc1nc(CCc2ccccc2NC(C)=O)nc2sc(C(=O)O)c(C)c12`: the IC50 in assay [2] came to 9 µM.
Still for that read-out and setting: with `Cc1c(C(=O)O)sc2nc(CCc3ccccc3)nc(NCCc3ccc(F)cc3)c12` the figure was 0.42 µM.
With `CNc1nc(CCc2cccc(F)c2)nc2sc(C(=O)O)c(C)c12`, the ΔTm in assay [1] was 8.9 °C. In addition, the IC50 in assay [2] is 2.3 µM.
With `CNc1nc(CCCc2ccccc2)nc2sc(C(=O)O)c(C)c12`, in assay [1], the ΔTm came to 7.9 °C. The half-maximal inhibitory concentration (IC50) in assay [2] is 4.4 µM.
In the case of `Cc1c(C(=O)O)sc2nc(CCc3ccccc3)nc(NCCc3cccnc3)c12`, the ΔTm in assay [1] was 12 °C. For the same compound, the IC50 in assay [2] was determined as 0.34 µM.
As for `Cc1c(C(=O)O)sc2nc[nH]c(=O)c12`, the IC50 in assay [5] was found to be 860 µM.
For the compound `CO[C@H](CNc1nc(C[C@@H](C)c2ccccc2)nc2sc(C(=O)O)c(C)c12)c1ccccc1`, the ΔTm in assay [1] turned out to be 9.9 °C. The concentration for half-maximal inhibition (IC50) in assay [2] was 0.42 µM.
`Cc1cccc(CCNc2nc(CCc3ccccc3)nc3sc(C(=O)O)c(C)c23)c1`: the IC50 in assay [2] was 0.42 µM.
In the case of `Cc1ccccc1CCNc1nc(CCc2ccccc2)nc2sc(C(=O)O)c(C)c12`, the ΔTm in assay [1] is 14.3 °C. In assay [2], the concentration for half-maximal inhibition (IC50) stood at 0.25 µM.
With `CO[C@@H](CNc1nc(C[C@H](C)c2ccccc2)nc2sc(C(=O)O)c(C)c12)c1ccccc1`, in assay [1], the ΔTm was 9.4 °C. For the same compound, the IC50 in assay [2] is 2 µM.
Regarding `CNc1nc(CCc2ccc(NC(C)=O)cc2)nc2sc(C(=O)O)c(C)c12`, the IC50 in assay [2] was found to be 2.4 µM.
With `Cc1c(C(=O)O)sc2nc(CCc3ccccc3)nc(NCc3ccccc3)c12`, in assay [2], the 50% inhibitory concentration (IC50) stood at 4.5 µM.
Take `Cc1c(C(=O)O)sc2nc(CCc3ccccc3)nc(NCCc3ccccc3F)c12`: the ΔTm in assay [1] was 13.2 °C. Besides, the IC50 in assay [2] worked out at 0.48 µM.
Turning to `Cc1c(C(=O)O)sc2nc(CCc3ccccc3)nc(NCCc3ccc4c(c3)OCO4)c12`, in assay [1], the ΔTm was 11.5 °C. In addition, the IC50 in assay [2] turned out to be 0.59 µM.
Consider `Cc1c(C(=O)O)sc2nc(CCc3ccccc3)nc(NCCc3ccccc3)c12`, for which the ΔTm in assay [1] was 13.2 °C. In addition, the IC50 in assay [2] is 1.4 µM.
In the case of `COc1cc(CCNc2nc(CCc3ccccc3)nc3sc(C(=O)O)c(C)c23)cc(OC)c1`, the inhibition entry in assay [6] is “Active”. The IC50 in assay [7] was found to be 1.4 µM; in assay [2], 0.37 µM; in assay [8], 0.63 µM.
`CNc1nc(CCCCc2ccccc2)nc2sc(C(=O)O)c(C)c12`: the ΔTm in assay [1] was 7.4 °C. In assay [2], the IC50 amounted to 4.1 µM.
On to `Cc1c(C(=O)O)sc2nc(C(C)C)[nH]c(=O)c12`, for which the IC50 in assay [5] came out at 122 µM.
For the compound `CO[C@H](CNc1nc(C[C@H](C)c2ccccc2)nc2sc(C(=O)O)c(C)c12)c1ccccc1`, in assay [1], the ΔTm worked out at 10.4 °C. Further, in assay [2], the half-inhibitory concentration (IC50) came out at 1.1 µM.
The like results for `CC(=O)Nc1ccc(CCc2nc(NCCN)c3c(C)c(C(=O)O)sc3n2)cc1` were, in that order, 5.3 °C and 1.4 µM.

Source of the values: ChEMBL document CHEMBL4004839, “Targeting Bacillosamine Biosynthesis in Bacterial Pathogens: Development of Inhibitors to a Bacterial Amino-Sugar Acetyltransferase from Campylobacter jejuni” (J Med Chem, 2017).
